Laboratory results as given in ChEMBL document CHEMBL1156807, “Catalysis and inhibition of Mycobacterium tuberculosis methionine aminopeptidase” (J Med Chem, 2010).

Assays:
[1] = Inhibition of Mycobacterium tuberculosis H37Rv MetAP1c in presence of 50 uM Mn(2+) by Met-AMC substrate hydrolysis assay
[2] = Inhibition of Mycobacterium tuberculosis H37Rv MetAP1c in presence of 50 uM Fe(2+) by Met-AMC substrate hydrolysis assay
Method in brief: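 Recombinant MtMetAP1c (mapB gene) was expressed in E. coli BL21(DE3) and purified as the apoenzyme (0.5 µM). It was activated with FeCl2 50 µM plus 100 µM ascorbic acid, CoCl2 10 µM, MnCl2 20 µM or NiCl2 20 µM. Buffer was 50 mM MOPS pH 7.5 with 100 µM Met-AMC at room temperature, read by fluorescence at ex 360/em 460.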

[3] = Inhibition of Mycobacterium tuberculosis H37Rv MetAP1c in presence of 50 uM Ni(2+) by Met-AMC substrate hydrolysis assay
[4] = Inhibition of Mycobacterium tuberculosis H37Rv MetAP1c in presence of 50 uM Co(2+) by Met-AMC substrate hydrolysis assay
[5] = Inhibition of Mycobacterium tuberculosis MetAP1c mediated cell growth of Escherichia coli lacking endogenous MetAP complemented with MtMetAP1c after 72 hrs by resazurin dye reduction method
[6] = Inhibition of Mycobacterium tuberculosis MetAP1c expressed in Escherichia coli lacking endogenous MetAP by cell based Met-AMC substrate hydrolysis assay
Method in brief: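 E. coli carrying a chromosomal amber mutation in EcMetAP and complemented by plasmid-borne MtMetAP1c were grown to exponential phase and washed. Cells were stored in CaCl2/Tris/glycerol at −80 °C. The assay held 150 µM Met-AMC, 5 mM CaCl2 (for permeabilization) and 50 mM Tris pH 7.5, with inhibitor at 12 serial dilutions. Fluorescence (ex 360/em 460) was read every 2 min for 6-8 hr at room temperature. IC50 came from hydrolysis rates.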

Row | Compound | IC50 [1] | IC50 [2] | IC50 [3] | IC50 [4] | IC50 [5] | IC50 [6]
1 | O=C(O)c1ccc(-c2ccccc2Cl)o1 | 16 µM | > 500 µM | > 500 µM | > 500 µM |  | 
2 | O=C(O)c1ccc(-c2cc(Cl)ccc2Cl)o1 | 14 µM | > 500 µM | > 500 µM | > 500 µM | > 1000 µM | 623 µM
3 | Cc1ccsc1-c1ccc(O)c(O)c1 | 14 µM | 1.4 µM | 60 µM | 38 µM | 89.5 µM | 35 µM
4 | Cc1nc(-c2ccc(O)c(O)c2)cs1 | 37 µM | 3.6 µM | 104 µM | 76 µM | 208 µM | 20 µM
5 | Cc1ccc(CSc2nnc(N)[nH]2)cc1 | 26 µM | > 500 µM | 2.5 µM | 0.69 µM | > 1000 µM | 281 µM
6 | Fc1ccc(CSc2nnc[nH]2)cc1 | 143 µM | > 500 µM |  | 2 µM |  | 
7 | Nc1nnc(SCc2ccc(F)cc2)[nH]1 | 18 µM | > 500 µM | 1.3 µM | 0.74 µM | > 1000 µM | 121 µM
8 | Nc1nnc(SCc2ccc(Cl)cc2Cl)[nH]1 | 2 µM | 40 µM |  |  |  | 
